Key:
[1] = format: in vivo, human
Outline: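 Plasma sampling on day 28 in a subset of patients at overnight sites, after both the morning and the evening inhaled doses: 1 h–0 min pre-dose, then 0–30 min, 30 min–2 h, 2–6 h and 6–11 h post-dose. Samples were assayed by HPLC–MS (LLOQ 25 pg/mL), and concentrations were log-transformed. A two-compartment model with first-order absorption was fitted in NONMEM 7 by Monte Carlo importance sampling.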

[2] = system: patients with moderate-to-severe COPD; assay: Population pharmacodynamic Emax model of day 29 trough FEV1 in COPD patients; format: in vivo, human
Outline: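 COPD patients (≥40 y, ≥10 pack-years) received inhaled DISKUS test compound for 4 weeks: 100, 400 or 800 μg once daily (morning) or 100, 200 or 400 μg twice daily. Day 29 trough FEV1 (Vitalograph) was the mean of the 11 and 12 h post-evening-dose readings on day 28. An Emax model on total daily dose, with both regimens pooled, was fitted in NONMEM 7 (FOCE with interaction).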

[3] = system: patients with moderate-to-severe COPD; assay: Relationship between systemic exposure; format: in vivo, human; conditions: 0 to 4 h, day 1 and day 28; 100-800 μg once daily, 100-400 μg twice daily
Outline: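 Individual observed plasma Cmax was plotted against maximum glucose, heart rate, QTcF (Fridericia correction) and potassium over 0–4 h on day 1 and day 28. Relationships were explored graphically only. Placebo Cmax was set to 0 pg/mL, and below-LLOQ values were plotted as 12.5 pg/mL (half of the 25 pg/mL LLOQ).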

[4] = system: patients with moderate-to-severe COPD; conditions: cited from earlier work
patients with COPD = conditions: 1200 µg once daily; cited from earlier work

## COc1cc(NC(=O)CCN2CCC(OC(=O)Nc3ccccc3-c3ccccc3)CC2)c(Cl)cc1CNC[C@H](O)c1ccc(O)c2[nH]c(=O)ccc12 [GSK961081, batefenterol]
[1]; human, plasma, inhaled
  Vd/F: 6.26 L
[1]; population PK model, column head Log estimate
  Interindividual variability CL/F: 0.594
[2]; Emax model of day 29 trough FEV1, 347 COPD patients
  Intercept for E0 (FEV1 at zero dose): 0.0650 L
[2]; Emax model of day 29 trough FEV1 versus total daily dose, 347 COPD patients
  ED50 (dose producing 50 % of the maximum effect): 152 µg
[2]; influence of dosing regimen on the PD model
  Difference between once-daily and twice-daily dosing for day 29 trough FEV1: no apparent difference
[3]
  Relationship between maximum QTcF and individual observed Cmax: No clear relationships
  Relationship between maximum glucose and individual observed Cmax: No clear relationships
  Relationship between maximum heart rate and individual observed Cmax: No clear relationships
  Relationship between minimum potassium and individual observed Cmax: No clear relationships
[4]; after 28 days of treatment
  Improvement in the trough FEV1: 155 to 277 mL
[4]
  Dose response of QTc prolongation: no apparent dose response
  Onset of action: rapid onset of action
  Tolerability: well tolerated
[4]; in comparison with placebo or salmeterol
  Prolongation of various QTc intervals: 3 to 5 ms
[4]; safety findings of the primary publication
  Effect on glucose levels, potassium levels, heart rate, or blood pressure: no effect
[4]; total daily dose
  Increase in the trough FEV1 from 400 to 800 μg: only a small increase
Patients with COPD
  Prolongation of the QT interval: no prolongation of the QT interval

From article PMC4561049 (Drugs in R&D, 2015)
